Measured values reported in ChEMBL document CHEMBL6182829, “Developing peptide-based fusion inhibitors as an antiviral strategy utilizing coronin 1 as a template” (RSC Med Chem, 2025).
The source made the active and inactive calls. No cut-off for these calls is given here. Where a SMILES comes first, the peptide text is derived from it.

Experiments:
Influenza A virus H3N2 [1] = test: Antiviral activity against Influenza A virus X-31 (H3N2) infected in human A549 cells assessed as inhibition of viral infection incubated for 48 hrs post infection by hemagglutination assay (reference value: 4 No unit); type: functional
Influenza A virus H3N2 [2] = test: Antiviral activity against Influenza A virus X-31 (H3N2) infected in human A549 cells assessed as reduction in viral M1 protein expression level incubated for 48 hrs post infection by Western blot analysis; type: functional, organism-based
Method in brief: (§1)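 Cells seeded at 0.25 × 10^6 per well and co-infected with virus–peptide mixtures as in the CPE assay. Lysed in RIPA with protease inhibitor 48 h post-infection, protein by BCA. Run on 12% SDS-PAGE, transferred to PVDF, blocked in 3% milk. Probed with anti-M1 (1:1000) and HRP anti-mouse IgG (1:10 000); β-actin as loading control after stripping.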

Influenza A virus H3N2 [3] = test: Antiviral activity against Influenza A virus X-31 (H3N2) infected in MDCK cells assessed as inhibition of viral infection preincubated for 48 hrs followed by viral infection for 45 mins by MTT assay; type: functional, organism-based; details: X-31, MDCK
Method in brief: (§2)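 A549 or MDCK cells seeded 1.5 × 10^4 per well, grown 24 h. Virus premixed with two-fold serial peptide dilutions in serum-free medium with trypsin (2.5 μg ml-1). Cells infected 45 min at 37 °C, washed, then kept 48 h in medium with 0.1% FBS, 0.3% BSA and trypsin. MTT 4 h, absorbance 570 nm. CPE inhibition normalised to cell and virus controls, dose-response fit for EC50; at least 3 sets.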

Influenza A virus H3N2 [4] = test: Antiviral activity against Influenza A virus X-31 (H3N2) infected in human A549 cells assessed as inhibition of viral infection preincubated for 48 hrs followed by viral infection for 45 mins by MTT assay; type: functional, organism-based; details: X-31, A549; method in brief: as §2
Influenza A virus H3N2 [5] = test: Antiviral activity against Influenza A virus X-31 (H3N2) infected in human A549 cells assessed as reduction in virus-induced cytopathic effect preincubated for 48 hrs followed by viral infection for 45 mins by light microscopic analysis; type: functional, organism-based; details: time 2925.0 min
Method in brief: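 A549 cells infected with virus–peptide mixtures at increasing peptide concentrations, then assessed by light microscopy for cytopathic effect 48 h after infection.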

Lipid bilayer [6] = test: Binding affinity to DOPC/DOPE/DOPG/CH (40/30/10/20 mol%) small unilamellar vesicles assessed as membrane organization and dynamic by measuring increase in fluorescence intensity at 1:100 compound: lipid concentration by tryptophan fluorescence based spectrofluorometric analysis
Method in brief: (§3)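 Tryptophan fluorescence spectra of the peptide recorded in buffer and with SUVs. Lipid:peptide 100:1, total lipid 200 μM, in 10 mM TES, 100 mM NaCl, 1 mM CaCl2, 1 mM EDTA, pH 7.4. At least three independent measurements averaged.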

Lipid bilayer [7] = test: Reduction of apparent rotational correlation time in DOPC/DOPE/DOPG/CH (50/30/10/10 mol%) small unilamellar vesicles at 2 to 10 uM by TMA-DPH anisotropy analysis; details: dose 2-10 µM
Method in brief: (§4)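 Apparent rotational correlation time of TMA-DPH from the Perrin equation, combining steady-state anisotropy and mean lifetime with r0 = 0.4. SUVs at 200 μM lipid with varying peptide, in TES/NaCl/CaCl2/EDTA buffer pH 7.4 at 37 °C; at least three measurements.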

Lipid bilayer [8] = test: Inhibition of PEG-induced DOPC/DOPE/DOPG/CH (50/30/10/10 mol%) small unilamellar vesicles assessed as content leakage at 1:100 compound: lipid concentration preincubated for 10 mins followed by PEG addition by fluorescence based analysis (reference value: 13.6 +/- 0.5 %)
Method in brief: (§5)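 Leakage read as loss of fluorescence from vesicles co-encapsulating 8 mM TbCl3 and 80 mM DPA, external probe removed. Lipid 200 μM; peptide 2 μM added 10 min before 6% (w/v) PEG at 37 °C. 100% leakage set with 0.1% (w/v) Triton X-100.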

Lipid bilayer [9] = test: Inhibition of PEG-induced DOPC/DOPE/DOPG/CH (40/30/10/20 mol%) small unilamellar vesicles assessed as increase in lipid mixing at 1:100 compound: lipid concentration preincubated for 10 mins followed by PEG addition by spectrofluorometric analysis relative to control
Method in brief: (§6)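 Lipid mixing followed as FRET dilution. Vesicles carrying 0.8 mol% NBD-PE and Rh-PE mixed 1:9 with probe-free vesicles at 200 μM lipid. Peptide 2 μM added 10 min before 6% (w/v) PEG at 37 °C. NBD donor intensity rise recorded over time; TX-100 defines complete mixing.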

Lipid bilayer [10] = test: Inhibition of PEG-induced DOPC/DOPE/DOPG/CH (40/30/10/20 mol%) small unilamellar vesicles assessed as content leakage at 1:100 compound: lipid concentration preincubated for 10 mins followed by PEG addition by spectrofluorometric analysis; method in brief: as §5
Lipid bilayer [11] = test: Inhibition of PEG-induced DOPC/DOPE/DOPG/CH (50/30/10/10 mol%) small unilamellar vesicles assessed as increase in lipid mixing at 1:100 compound: lipid concentration preincubated for 10 mins followed by PEG addition by spectrofluorometric analysis relative to control; method in brief: as §6
Lipid bilayer [12] = test: Binding affinity to DOPC/DOPE/DOPG (60/30/10 mol%) small unilamellar vesicles assessed as membrane organization and dynamic by measuring increase in fluorescence intensity at 1:100 compound: lipid concentration by tryptophan fluorescence based spectrofluorometric analysis; method in brief: as §3
Lipid bilayer [13] = test: Inhibition of PEG-induced DOPC/DOPE/DOPG/CH (40/30/10/20 mol%) small unilamellar vesicle assessed as content mixing at 1:100 compound: lipid concentration preincubated for 10 mins followed by PEG addition by fluorescence based analysis (reference value: 23.0 +/- 0.9 %)
Method in brief: (§7)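 Content mixing by Tb3+/DPA complex fluorescence. Vesicles loaded with 8 mM TbCl3 or 80 mM DPA, external probe removed by gel filtration. Mixed 1:1 at 200 μM lipid; peptide 2 μM added 10 min before 6% (w/v) PEG, 37 °C. Normalised to co-encapsulated and detergent-treated samples.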

Lipid bilayer [14] = test: Inhibition of interfacial polarity in DOPC/DOPE/DOPG (60/30/10 mol%) small unilamellar vesicles assessed as decrease in interfacial polarity at 2 to 10 uM by TMA-DPH fluorescence analysis; details: dose 2-10 µM
Method in brief: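 Interfacial polarity from TMA-DPH mean fluorescence lifetime in SUVs across peptide concentrations. TCSPC with 340 nm pulsed LED excitation, Ludox for IRF, 10 000 peak counts. Multi-exponential fits with χ2 ≤ 1.2; intensity-averaged lifetime. Run at 37 °C, pH 7.4 TES buffer, 200 μM lipid.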

Lipid bilayer [15] = test: Inhibition of PEG-induced DOPC/DOPE/DOPG (60/30/10 mol%) small unilamellar vesicle assessed as content leakage at 1:100 compound: lipid concentration preincubated for 10 mins followed by PEG addition by fluorescence based analysis (reference value: 11.7 +/- 0.4 %); method in brief: as §5
Lipid bilayer [16] = test: Disruption of interfacial region in DOPC/DOPE/DOPG/CH (40/30/10/20 mol%) small unilamellar vesicles at 2 to 10 uM by TMA-DPH based fluorescence anisotropy; details: dose 2-10 µM
Method in brief: (§8)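 TMA-DPH steady-state anisotropy in SUVs (200 μM total lipid) across a range of peptide concentrations. Excitation 360 nm, emission 428 nm, 5 nm slits. Buffer 10 mM TES, 100 mM NaCl, 1 mM CaCl2, 1 mM EDTA, pH 7.4, 37 °C. Anisotropy from polarised intensities with G-factor correction; mean ± S.E. of at least three measurements.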

Influenza A virus H3N2 [17] = test: Antiviral activity against Influenza A virus X-31 (H3N2) infected in MDCK cells assessed as reduction in viral M1 protein expression level incubated for 48 hrs post infection by Western blot analysis; type: functional, organism-based; method in brief: as §1
Lipid bilayer [18] = test: Disruption of interfacial region in DOPC/DOPE/DOPG (60/30/10 mol%) small unilamellar vesicles at 2 to 10 uM by TMA-DPH based fluorescence anisotropy; details: dose 2-10 µM; method in brief: as §8
Lipid bilayer [19] = test: Inhibition of PEG-induced DOPC/DOPE/DOPG/CH (40/30/10/20 mol%) small unilamellar vesicles assessed as lipid mixing at 1:100 compound: lipid concentration preincubated for 10 mins followed by PEG addition by spectrofluorometric analysis (reference value: 92.7 +/- 3.7 %); method in brief: as §6
Lipid bilayer [20] = test: Inhibition of PEG-induced DOPC/DOPE/DOPG/CH (40/30/10/20 mol%) small unilamellar vesicles assessed as content mixing at 1:100 compound: lipid concentration preincubated for 10 mins followed by PEG addition by spectrofluorometric analysis relative to control; method in brief: as §7
Lipid bilayer [21] = test: Binding affinity to DOPC/DOPE/DOPG/CH (50/30/10/10 mol%) small unilamellar vesicles assessed as membrane organization and dynamic by measuring increase in fluorescence intensity at 1:100 compound: lipid concentration by tryptophan fluorescence based spectrofluorometric analysis; method in brief: as §3
Lipid bilayer [22] = test: Inhibition of PEG-induced DOPC/DOPE/DOPG/CH (40/30/10/20 mol%) small unilamellar vesicles assessed as content leakage at 1:100 compound: lipid concentration preincubated for 10 mins followed by PEG addition by fluorescence based analysis (reference value: 11.1 +/- 0.4 %); method in brief: as §5
Lipid bilayer [23] = test: Disruption of interfacial region in DOPC/DOPE/DOPG/CH (50/30/10/10 mol%) small unilamellar vesicles at 2 to 10 uM by TMA-DPH based fluorescence anisotropy; details: dose 2-10 µM; method in brief: as §8
Lipid bilayer [24] = test: Inhibition of PEG-induced DOPC/DOPE/DOPG/CH (40/30/10/20 mol%) (20 CH) small unilamellar vesicles fusion assessed as content mixing at 1:100 compound: lipid concentration preincubated for 10 mins followed by PEG addition by spectrofluorometric analysis; method in brief: as §7
Lipid bilayer [25] = test: Inhibition of PEG-induced DOPC/DOPE/DOPG/CH (50/30/10/10 mol%) small unilamellar vesicles assessed as content leakage at 1:100 compound: lipid concentration preincubated for 10 mins followed by PEG addition by fluorescence based analysis relative to control; method in brief: as §5
Lipid bilayer [26] = test: Inhibition of PEG-induced DOPC/DOPE/DOPG/CH (50/30/10/10 mol%) small unilamellar vesicles assessed as lipid mixing at 1:100 compound: lipid concentration preincubated for 10 mins followed by PEG addition by spectrofluorometric analysis (reference value: 67.8 +/- 2.7 %); method in brief: as §6
Lipid bilayer [27] = test: Inhibition of PEG-induced DOPC/DOPE/DOPG/CH (50/30/10/10 mol%) small unilamellar vesicles assessed as content mixing at 1:100 compound: lipid concentration preincubated for 10 mins followed by PEG addition by fluorescence based analysis (reference value: 11.4 +/- 0.4 %); method in brief: as §7
Lipid bilayer [28] = test: Reduction of apparent rotational correlation time in DOPC/DOPE/DOPG/CH (40/30/10/20 mol%) small unilamellar vesicles at 2 to 10 uM by TMA-DPH anisotropy analysis; details: dose 2-10 µM; method in brief: as §4
Lipid bilayer [29] = test: Inhibition of PEG-induced DOPC/DOPE/DOPG (60/30/10 mol%) small unilamellar vesicles assessed as lipid mixing at 1:100 compound: lipid concentration preincubated for 10 mins followed by PEG addition by spectrofluorometric analysis (reference value: 57.4 +/- 2.2 %); method in brief: as §6
Lipid bilayer [30] = test: Inhibition of PEG-induced DOPC/DOPE/DOPG/CH (50/30/10/10 mol%) small unilamellar vesicles assessed as content mixing at 1:100 compound: lipid concentration preincubated for 10 mins followed by PEG addition by fluorescence based analysis relative to control; method in brief: as §7
Lipid bilayer [31] = test: Reduction of apparent rotational correlation time in DOPC/DOPE/DOPG (60/30/10 mol%) small unilamellar vesicles at 2 to 10 uM by TMA-DPH anisotropy analysis; details: dose 2-10 µM; method in brief: as §4
Lipid bilayer [32] = test: Inhibition of PEG-induced DOPC/DOPE/DOPG (60/30/10 mol%) small unilamellar vesicles assessed as content mixing at 1:100 compound: lipid concentration preincubated for 10 mins followed by PEG addition by fluorescence based analysis (reference value: 16.7 +/- 0.6 %); method in brief: as §7

CC[C@H](C)[C@H](NC(=O)[C@H](CC(C)C)NC(=O)[C@H](C)NC(=O)[C@@H](NC(=O)[C@H](Cc1ccccc1)NC(=O)[C@H](CCCCN)NC(=O)[C@@H]1CCCN1C(=O)[C@H](CC(N)=O)NC(=O)[C@@H](NC(=O)[C@H](C)NC(=O)[C@H](CS)NC(=O)[C@H](Cc1ccccc1)NC(=O)CNC(=O)[C@H](CO)NC(=O)[C@H](CC(=O)O)NC(=O)[C@H](Cc1c[nH]c2ccccc12)NC(=O)[C@@H](NC(=O)[C@@H](N)[C@@H](C)O)[C@@H](C)O)C(C)C)C(C)C)C(=O)N[C@@H](CS)C(=O)N[C@@H](CC(=O)O)C(=O)N[C@@H](Cc1c[nH]c2ccccc12)C(=O)N[C@@H](CO)C(=O)NCC(=O)O (H-TTWDSGFCAVNPKFVALICDWSG-OH)
Activity (Influenza A virus H3N2 [1]): 0 | Activity (Influenza A virus H3N2 [2]): Dose-dependent-effect | EC50 (Influenza A virus H3N2 [3]): ~21.6 µM | EC50 (Influenza A virus H3N2 [4]): ~20.4 µM | Activity (Influenza A virus H3N2 [5]): Dose-dependent-effect | Activity (Lipid bilayer [6]): Active | Activity (Lipid bilayer [7]): Active | inhibition (Lipid bilayer [8]): 8.3% | inhibition (Lipid bilayer [9]): 8% | inhibition (Lipid bilayer [10]): inactive | inhibition (Lipid bilayer [11]): 6% | Activity (Lipid bilayer [12]): Active | inhibition (Lipid bilayer [13]): 15.5% | inhibition (Lipid bilayer [14]): Active; Partial Reduction Is Observed | inhibition (Lipid bilayer [15]): 8.7% | Activity (Lipid bilayer [16]): Active; Less Stiff In Membranes | Activity (Influenza A virus H3N2 [17]): Dose-dependent-effect | Activity (Lipid bilayer [18]): Active | inhibition (Lipid bilayer [19]): 100% | inhibition (Lipid bilayer [20]): 33% | Activity (Lipid bilayer [21]): Active | inhibition (Lipid bilayer [22]): 14.4% | Activity (Lipid bilayer [23]): Active | inhibition (Lipid bilayer [24]): Active | inhibition (Lipid bilayer [25]): 40% | inhibition (Lipid bilayer [26]): 72.1% | inhibition (Lipid bilayer [27]): 8.1% | Activity (Lipid bilayer [28]): Active | inhibition (Lipid bilayer [29]): 69% | inhibition (Lipid bilayer [30]): 30% | Activity (Lipid bilayer [31]): Active | inhibition (Lipid bilayer [32]): 9.8%
